Converted amounts (≈) assume the structure as drawn. Where two headings read alike, the source gives them in different places.
Assays:
[1] = tested on: L. donovani clinical isolates (LV9, SUKA 001, BHU1, DD8); format: cell-based, Leishmania donovani
Stability in microsomes [2] = format: in vitro ADME, dog (beagle); settings: Dog; 0.5 μM
Summary of the method: (§1)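 Liver microsomes of each stated species were incubated with test compound at 0.5 µM. Intrinsic clearance (Cli) is reported in mL/min/g tissue.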

Stability in microsomes [3] = format: in vitro ADME, rat (Sprague Dawley); settings: Rat; 0.5 μM
Summary of the method: as §1

Mouse pharmacokinetics = format: in vivo, Mouse (male, CD1); settings: for F% based on AUC(0-inf): mouse
Stability in hepatocytes [4] = format: in vitro ADME, rat (Sprague Dawley); settings: Rat; 0.5 μM
Summary of the method: (§2)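 Test compound was incubated with hepatocytes of the stated species at 0.5 µM. The read-out is intrinsic clearance (Cli), expressed as mL/min/g tissue.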

[5] = tested on: L. donovani intramacrophage amastigotes (INMAC); test: Intra macrophage drug sensitivity assay; format: cell-based, Leishmania donovani; settings: 5 RES clone 1 vs WT intramacrophage amastigotes
[6] = tested on: L. donovani amastigotes (LV9); test: In vivo efficacy, mouse model of VL; parameters: species or system Leishmania donovani; settings: 25 mg/kg bid, 10 days, oral
Summary of the method: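 Each treatment arm used 5 mice. Regimens were dosed once daily (uid) or twice daily (bid) for 5 or 10 days, and bid dosing for 10 days was run over a dose range. Parasite burden was scored as Leishman Donovan Units: amastigotes per 500 nucleated cells multiplied by organ weight in g. Read-out was reduction in parasite load.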

Stability in hepatocytes [7] = format: in vitro ADME; settings: Human; 0.5 μM
Summary of the method: as §2

[8] = Non-GLP preclinical assessment of cardiovascular effects and genotoxicity
[9] = tested on: L. donovani axenic amastigotes; test: Cidal axenic amastigote assay; format: cell-based; settings: Leishmania donovani, read-out: Cidal axenic EC50
[10] = Rat 7-day repeat dose oral toxicology; format: in vivo, rat (male Wistar Han); settings: all doses tested
Rat pharmacokinetics = format: in vivo, Rat (male, SD)
Stability in microsomes [11] = format: in vitro ADME, mouse (CD1); settings: Mouse; 0.5 μM
Summary of the method: as §1

Stability in hepatocytes [12] = format: in vitro ADME, mouse (CD1); settings: Mouse; 0.5 μM
Summary of the method: as §2

[13] = tested on: L. donovani promastigotes (LdBOB); test: Promastigote drug sensitivity assay; format: cell-based, Leishmania donovani; settings: for EC50: Leishmania donovani
Stability in microsomes [14] = format: in vitro ADME; settings: Human; 0.5 μM
Summary of the method: as §1

[15] = tested on: L. donovani axenic amastigotes; test: Rate-of-kill of axenic amastigotes; format: cell-based, Leishmania donovani
[16] = Solubility in simulated physiological media; format: physicochemical; settings: fed simulated intestinal fluid (FeSSIF), pH 6.5
[17] = tested on: L. donovani promastigotes (LdBOB); test: Cell cycle analysis; format: cell-based, Leishmania donovani; settings: 5x EC50 for 8 h
THP-1 cells = test: THP-1 host cell toxicity in the intra-macrophage assay; format: cell-based; settings: Homo sapiens, THP-1, read-out: THP-1 EC50
Stability in hepatocytes [18] = format: in vitro ADME, dog (beagle); settings: Dog; 0.5 μM
Summary of the method: as §2

[19] = tested on: L. donovani amastigotes (LV9); settings: uid; cited from earlier work
[20] = male, CD1, mouse, whole blood, iv, 1 mg/kg
[21] = male, CD1, mouse, whole blood, po, 10 mg/kg
[22] = male, CD1, mouse, whole blood, po, 100 mg/kg
[23] = male, CD1, mouse, whole blood, po, 300 mg/kg
[24] = male, Sprague Dawley, whole blood, iv, 1 mg/kg
[25] = male, Sprague Dawley, whole blood, po, 10 mg/kg
[26] = male, Sprague Dawley, whole blood, po, 100 mg/kg
[27] = male, Sprague Dawley, whole blood, po, 300 mg/kg

C[C@H]1CN(c2n[nH]c3nc(N[C@H]4CC[C@H](NS(=O)(=O)CCC(F)(F)F)CC4)ncc23)CCO1 [Compound 7]
Variation in potency against a panel of Leishmania clinical-derived lines [1]: less than 10 fold | Microsomes Cli (Stability in microsomes [2]): <0.4 mL/min/g tissue | Microsomes Cli (Stability in microsomes [3]): <0.5 mL/min/g tissue | AUC(0-inf) (Mouse pharmacokinetics; [20]): 104 ± 26 ng·h/mL | Vd (Mouse pharmacokinetics; [20]): 4 ± 0.5 L/kg | clearance (Mouse pharmacokinetics; [20]): 169 ± 50 mL/min/kg | half-life (Mouse pharmacokinetics; [20]): 0.3 ± 0.04 h | AUC(0-inf) (Mouse pharmacokinetics; [21]): 1460 ± 362 ng·h/mL | Cmax (Mouse pharmacokinetics; [21]): 561 ± 148 ng/mL | Tmax (Mouse pharmacokinetics; [21]): 2 h | AUC(0-inf) (Mouse pharmacokinetics; [22]): 39400 ± 23800 ng·h/mL | Cmax (Mouse pharmacokinetics; [22]): 8810 ± 1970 ng/mL | Tmax (Mouse pharmacokinetics; [22]): 3 h | AUC(0-inf) (Mouse pharmacokinetics; [23]): 66200 ng·h/mL | Cmax (Mouse pharmacokinetics; [23]): 11400 ± 4210 ng/mL | Tmax (Mouse pharmacokinetics; [23]): 5 h | F% based on AUC(0-inf) (Mouse pharmacokinetics; oral 10 mg/kg): >100% | F% based on AUC(0-inf) (Mouse pharmacokinetics; oral 100 mg/kg): >100% | F% based on AUC(0-inf) (Mouse pharmacokinetics; oral 300 mg/kg): >100% | Hepatocytes Cli (Stability in hepatocytes [4]): 0.77 mL/min/g tissue | Fold difference [5]: 5 | Reduction in parasite load [6]: 99% | Hepatocytes Cli (Stability in hepatocytes [7]): 0.5 mL/min/g tissue | Cardiovascular effects and genotoxicity [8]: did not reveal any issues that would prevent further development | EC50 [9]: 100 nM | Adverse effects (clinical chemistry and histopathology) [10]: no significant adverse effects | AUC(0-inf) (Rat pharmacokinetics; [24]): 1510 ± 782 ng·h/mL | Vd (Rat pharmacokinetics; [24]): 0.4 ± 0.1 L/kg | clearance (Rat pharmacokinetics; [24]): 14 ± 9 mL/min/kg | half-life (Rat pharmacokinetics; [24]): 0.4 ± 0.2 h | AUC(0-inf) (Rat pharmacokinetics; [25]): 6480 ± 2490 ng·h/mL | Cmax (Rat pharmacokinetics; [25]): 1040 ± 261 ng/mL | Tmax (Rat pharmacokinetics; [25]): 2 h | AUC(0-inf) (Rat pharmacokinetics; [26]): 61200 ± 23600 ng·h/mL | Cmax (Rat pharmacokinetics; [26]): 8470 ± 3750 ng/mL | Tmax (Rat pharmacokinetics; [26]): 7.3 h | AUC(0-inf) (Rat pharmacokinetics; [27]): 136000 ± 24800 ng·h/mL | Cmax (Rat pharmacokinetics; [27]): 14800 ± 2680 ng/mL | Tmax (Rat pharmacokinetics; [27]): 7.3 h | F% based on AUC(0-inf) (Rat pharmacokinetics; oral 10 mg/kg): 46 ±18% | F% based on AUC(0-inf) (Rat pharmacokinetics; oral 100 mg/kg): 40 ± 15% | F% based on AUC(0-inf) (Rat pharmacokinetics; oral 300 mg/kg): 51 ± 22% | Microsomes Cli (Stability in microsomes [11]): 0.52 mL/min/g tissue | Hepatocytes Cli (Stability in hepatocytes [12]): 0.84 mL/min/g tissue | Fold ([13]; 4-resistant clone 1, fold resistance vs wild type): 20 | Fold ([13]; 4-resistant clone 2, fold resistance vs wild type): 24 | Fold ([13]; 4-resistant clone 3, fold resistance vs wild type): 48 | Fold ([13]; 5-resistant clone 1, fold resistance vs wild type): 41 | Fold ([13]; 5-resistant clone 2, fold resistance vs wild type): 35 | Fold ([13]; 5-resistant clone 3, fold resistance vs wild type): 22 | EC50 relative to WT ([13]; CRK12MUT and CYC9 co-overexpressing): ~ 6 fold | EC50 relative to WT ([13]; CRK12MUT overexpressing): ~ 3.4 fold | EC50 relative to WT ([13]; CRK12WT and CYC9 co-overexpressing): ~ 3 fold | EC50 ([13]; read-out: pEC50 (SD), 4-resistant clone 1 promastigotes (converted)): 1580 nM | EC50 ([13]; read-out: pEC50 (SD), 4-resistant clone 2 promastigotes (converted)): 2000 nM | EC50 ([13]; read-out: pEC50 (SD), 4-resistant clone 3 promastigotes (converted)): 3980 nM | EC50 ([13]; read-out: pEC50 (SD), 5-resistant clone 1 promastigotes (converted)): 3160 nM | EC50 ([13]; read-out: pEC50 (SD), 5-resistant clone 2 promastigotes (converted)): 3160 nM | EC50 ([13]; read-out: pEC50 (SD), 5-resistant clone 3 promastigotes (converted)): 2000 nM | EC50 ([13]; read-out: pEC50 (SD), Wild type (Age-matched) promastigotes (converted)): 50.1 nM | EC50 ([13]; read-out: pEC50 (SD), Wild type (Start clone) promastigotes (converted)): 79.4 nM | Fold ([13]; Wild type (Age-matched) promastigotes, fold vs wild type): 1 | Fold ([13]; Wild type (Start clone) promastigotes, fold vs wild type): 1 | Microsomes Cli (Stability in microsomes [14]): 0.71 mL/min/g tissue | Time at which compound was cytocidal ([15]; 0.2 μM): 96 h | Time at which compound was cytocidal ([15]; 1.8 μM): 48 h | solubility at 4 h [16]: 25 µg/mL (≈ 50.9 µM) | Effect on cell-cycle progression [17]: accumulation of cells in G1 and in G2/M and a decrease in the proportion of cells in S phase | EC50 (THP-1 cells): > 50000 nM | Hepatocytes Cli (Stability in hepatocytes [18]): 0.31 mL/min/g tissue

CCCCCCCCCCCCCCCCOP(=O)([O-])OCC[N+](C)(C)C [miltefosine]
ED90 in a mouse model [19]: 27 mg/kg
